Test results from ChEMBL document CHEMBL1140934, “Structure-activity relationships of antitubercular nitroimidazoles. 2. Determinants of aerobic activity and quantitative structure-activity relationships” (2009).
In brackets after ≈: the same amount, converted by molar mass.

Legend:
[1] = tested on: Mycobacterium tuberculosis; experiment: Ratio of Kcat/Km for Mycobacterium tuberculosis F420-dependent nitroreductase by Michaelis-Menten equation
How it was run: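 Buffer was 200 mM Tris pH 8.0 with 0.01% Triton X-100 and 20 µM H2F420. H2F420 was made with recombinant Mtb FGD1, which was then heat-inactivated (65°C, 10 min) and removed by ultrafiltration. F420 came from M. smegmatis.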

[2] = tested on: Mycobacterium tuberculosis; experiment: Antimycobacterial activity against wild type Mycobacterium tuberculosis H37Rv ATCC 27294 after 2 weeks; assay type: functional; conditions: 336 h
How it was run: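 M. tuberculosis H37Rv was grown in 7H9 with 0.05% Tween 80, 0.2% glycerol and ADC to OD650 0.2, then diluted 1:1000. It was added to 2-fold serial drug dilutions in the same medium (11 dilutions, 200 µM to 0.19 µM). Plates were incubated 2 weeks at 37°C and MIC99 read macroscopically. Three independent determinations.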

[3] = tested on: Mycobacterium tuberculosis; experiment: Antimycobacterial activity against wild type Mycobacterium tuberculosis H37Rv NRP-2 stage after 3 weeks under anaerobic condition; assay type: functional; conditions: 504 h
How it was run: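 H37Rv was anaerobically adapted from OD650 0.005 in glycerol-free Dubos broth, in sealed stirred tubes (head-space ratio 0.5) for 3 weeks at 37°C. Cultures were dispensed in an anaerobic chamber onto drug (2% DMSO final) and held anaerobically 7 days at 37°C. Cells were washed, 2-fold diluted and spotted on 7H11 agar for 3 weeks. MAC: 90% reduction in visible growth. Isoniazid and metronidazole controls; CFU counts corroborated.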

O=[N+]([O-])c1cn2c(n1)OC[C@@H](NCCc1ccc(OC(F)(F)F)cc1)C2
kcat/Km [1]: 1830 M⁻¹ s⁻¹ | MIC [2]: 0.16 µM (≈ 0.0596 µg/mL) | MBC [3]: 6.25 µM (≈ 2.33 µg/mL)

O=[N+]([O-])c1cn2c(n1)OC[C@@H](NCc1ccc(OC(F)(F)F)cc1)C2
kcat/Km [1]: 2870 M⁻¹ s⁻¹ | MIC [2]: 0.31 µM (≈ 0.111 µg/mL) | MBC [3]: 12.5 µM (≈ 4.48 µg/mL)

O=[N+]([O-])c1cn2c(n1)SC[C@H](OCc1ccc(OC(F)(F)F)cc1)C2
MIC [2]: 50 µM (≈ 18.8 µg/mL) | MBC [3]: 50 µM (≈ 18.8 µg/mL)

O=[N+]([O-])c1cn2c(n1)OC[C@@H](NCc1ccc(OCc3ccc(F)cc3)cc1)C2
kcat/Km [1]: 7530 M⁻¹ s⁻¹ | MIC [2]: 0.2 µM (≈ 0.0797 µg/mL) | MBC [3]: 2 µM (≈ 0.797 µg/mL)

CC(=O)N1CC(OCc2ccc(OC(F)(F)F)cc2)Cn2cc([N+](=O)[O-])nc21 (single isomer, unassigned)
MIC [2]: 6.25 µM (≈ 2.5 µg/mL) | MBC [3]: 31.2 µM (≈ 12.5 µg/mL)

O=[N+]([O-])c1cn2c(n1)OC[C@@H](NCc1ccc(OCc3ccccc3)cc1)C2
kcat/Km [1]: 3450 M⁻¹ s⁻¹ | MIC [2]: 0.15 µM (≈ 0.0571 µg/mL) | MBC [3]: 6.25 µM (≈ 2.38 µg/mL)

O=[N+]([O-])c1cn2c(n1)[S+]([O-])C[C@@H](OCc1ccc(OC(F)(F)F)cc1)C2 (stereo partly drawn)
MIC [2]: > 100 µM | MBC [3]: 50 µM (≈ 19.6 µg/mL)

O=[N+]([O-])c1cn2c(n1)OC[C@@H](NCCCc1ccc(OC(F)(F)F)cc1)C2
kcat/Km [1]: 5120 M⁻¹ s⁻¹ | MIC [2]: 0.078 µM (≈ 0.0301 µg/mL) | MBC [3]: 3.12 µM (≈ 1.21 µg/mL)

O=[N+]([O-])c1cn2c(n1)OC[C@@H](NCCCCCc1ccc(OC(F)(F)F)cc1)C2
kcat/Km [1]: 15200 M⁻¹ s⁻¹ | MIC [2]: 0.078 µM (≈ 0.0323 µg/mL) | MBC [3]: 6.25 µM (≈ 2.59 µg/mL)

O=[N+]([O-])c1cn2c(n1)OC[C@@H](NCc1ccc(OCc3ccc(OC(F)(F)F)cc3)cc1)C2
kcat/Km [1]: 1230 M⁻¹ s⁻¹ | MIC [2]: 0.16 µM (≈ 0.0743 µg/mL) | MBC [3]: 1.56 µM (≈ 0.724 µg/mL)

O=C(COc1ccc(OC(F)(F)F)cc1)N[C@@H]1COc2nc([N+](=O)[O-])cn2C1
kcat/Km [1]: 283 M⁻¹ s⁻¹ | MIC [2]: 0.05 µM (≈ 0.0201 µg/mL) | MBC [3]: 62.5 µM (≈ 25.1 µg/mL)

O=[N+]([O-])c1cn2c(n1)S(=O)(=O)C[C@@H](OCc1ccc(OC(F)(F)F)cc1)C2
MIC [2]: > 100 µM | MBC [3]: 25 µM (≈ 10.2 µg/mL)

O=[N+]([O-])c1cn2c(n1)NC[C@@H](OCc1ccc(OC(F)(F)F)cc1)C2
kcat/Km [1]: 4050 M⁻¹ s⁻¹ | MIC [2]: 0.8 µM (≈ 0.287 µg/mL) | MBC [3]: 125 µM (≈ 44.8 µg/mL)

O=[N+]([O-])c1cn2c(n1)OC[C@@H](NCCCCc1ccc(OC(F)(F)F)cc1)C2
kcat/Km [1]: 8570 M⁻¹ s⁻¹ | MIC [2]: 0.039 µM (≈ 0.0156 µg/mL) | MBC [3]: 3.13 µM (≈ 1.25 µg/mL)

O=CN1CC(OCc2ccc(OC(F)(F)F)cc2)Cn2cc([N+](=O)[O-])nc21 (single isomer, unassigned)
kcat/Km [1]: 1080 M⁻¹ s⁻¹ | MIC [2]: 3.2 µM (≈ 1.24 µg/mL) | MBC [3]: 25 µM (≈ 9.66 µg/mL)

O=[N+]([O-])c1cn2c(n1)OC[C@@H](OCc1ccc(OC(F)(F)F)cc1)C2 [PRETOMANID]
kcat/Km [1]: 2580 M⁻¹ s⁻¹ | MIC [2]: 0.8 µM (≈ 0.287 µg/mL) | MBC [3]: 6.25 µM (≈ 2.25 µg/mL)

O=[N+]([O-])c1cn2c(n1)SC[C@@H](OCc1ccc(OC(F)(F)F)cc1)C2
kcat/Km [1]: 2430 M⁻¹ s⁻¹ | MIC [2]: 0.8 µM (≈ 0.3 µg/mL) | MBC [3]: 25 µM (≈ 9.38 µg/mL)

N[C@@H]1COc2nc([N+](=O)[O-])cn2C1
MIC [2]: > 100 µM | MBC [3]: > 500 µM

CN1C[C@@H](OCc2ccc(OC(F)(F)F)cc2)Cn2cc([N+](=O)[O-])nc21
kcat/Km [1]: 1020 M⁻¹ s⁻¹ | MIC [2]: 6.25 µM (≈ 2.33 µg/mL) | MBC [3]: ≥ 100 µM

O=[N+]([O-])c1cn2c(n1)CC[C@@H](OCc1ccc(OC(F)(F)F)cc1)C2
kcat/Km [1]: 400 M⁻¹ s⁻¹ | MIC [2]: 25 µM (≈ 8.93 µg/mL) | MBC [3]: 250 µM (≈ 89.3 µg/mL)

CCCCc1ccc(CN[C@@H]2COc3nc([N+](=O)[O-])cn3C2)cc1
kcat/Km [1]: 900 M⁻¹ s⁻¹ | MIC [2]: 0.78 µM (≈ 0.258 µg/mL) | MBC [3]: 50 µM (≈ 16.5 µg/mL)
